# Data from ChEMBL document CHEMBL1123846, “Chemical differentiating agents. Differentiation of HL-60 cells by hexamethylenebis[acetamide] analogues” (1987).
# Tests used:
# HL-60 [1] = experiment: Differentiation studies was conducted with the HL-60 human myeloid leukemia cell line and Total cells were counted with a Coulter counter, at a concentration of 1.5 mM; format: functional
# Outline: (§1)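 HL-60 cells seeded at 2×10^5/mL with test agent added from ethanol or Me2SO stock; final Me2SO no more than 77 mM. Total cells counted on a Coulter counter on day 4.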
# HL-60 [2] = experiment: Percent of viability for HL-60 cells was determined by dividing number of viable differentiated cells by total number of viable cells, at concentration of 2.0 mM; format: functional, Homo sapiens
# Outline: (§2)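 HL-60 cultures were seeded at 2×10^5/mL with agent added from ethanol or Me2SO, final Me2SO up to 77 mM, and harvested on day 4. Total cells were counted on a Coulter counter, and the viable fraction of total cells was determined by trypan blue exclusion.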
# HL-60 [3] = experiment: Percent of viability for HL-60 cells was determined by dividing number of viable differentiated cells by total number of viable cells, at concentration of 1.0 mM; format: functional, Homo sapiens; outline: as §2
# HL-60 [4] = experiment: Percent of differentiated HL-60 cells was determined by dividing number of viable differentiated cells by total number of viable cells, at a concentration of 1.0 mM; format: functional, Homo sapiens
# Outline: (§3)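 HL-60 cells started at 2×10^5/mL and counted on day 4. Test agents were added from ethanol or Me2SO, with final Me2SO at most 77 mM. Differentiation was scored by formazan production, which requires superoxide from living cells. % D is the number of viable differentiated cells divided by the total number of viable cells.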
# HL-60 [5] = experiment: Differentiation studies was conducted with the HL-60 human myeloid leukemia cell line and total cells were counted with a Coulter counter, at a concentration of 1.0 mM; format: functional; outline: as §1
# HL-60 [6] = experiment: Percent of differentiated HL-60 cells was determined by dividing number of viable differentiated cells by total number of viable cells, at a concentration of 1.5 mM; format: functional, Homo sapiens; outline: as §3
# HL-60 [7] = experiment: Differentiation studies was conducted with the HL-60 human myeloid leukemia cell line and Total cells were counted with a Coulter counter, at a concentration of 2.0 mM (number of experiments = 1); format: functional; outline: as §1
# HL-60 [8] = experiment: Percent of viability for HL-60 cells was determined by dividing number of viable differentiated cells by total number of viable cells, at concentration of 1.5 mM; format: functional, Homo sapiens; outline: as §2
# HL-60 [9] = experiment: Percent of differentiated HL-60 cells was determined by dividing number of viable differentiated cells by total number of viable cells, at a concentration of 2.0 mM; format: functional, Homo sapiens; outline: as §3
# HL-60 [10] = experiment: Percent of viability for HL-60 cells was determined by dividing number of viable differentiated cells by total number of viable cells, at concentration of 4.0 mM; format: functional, Homo sapiens; outline: as §2
# HL-60 [11] = experiment: Differentiation studies was conducted with the HL-60 human myeloid leukemia cell line and Total cells were counted with a Coulter counter, at a concentration of 3.0 mM; format: functional; outline: as §1
# HL-60 [12] = experiment: Percent of differentiated HL-60 cells was determined by dividing number of viable differentiated cells by total number of viable cells, at a concentration of 3.0 mM; format: functional, Homo sapiens; outline: as §3
# HL-60 [13] = experiment: Differentiation studies was conducted with the HL-60 human myeloid leukemia cell line and total cells were counted with a Coulter counter, at a concentration of 2.0 mM; format: functional; outline: as §1
# HL-60 [14] = experiment: Percent of differentiated HL-60 cells was determined by dividing number of viable differentiated cells by total number of viable cells, at a concentration of 4.0 mM; format: functional, Homo sapiens; outline: as §3
# HL-60 [15] = experiment: Percent of viability for HL-60 cells was determined by dividing number of viable differentiated cells by total number of viable cells, at concentration of 3.0 mM; format: functional, Homo sapiens; outline: as §2
# HL-60 [16] = experiment: Differentiation studies was conducted with the HL-60 human myeloid leukemia cell line and Total cells were counted with a Coulter counter, at a concentration of 4.0 mM; format: functional; outline: as §1
# HL-60 [17] = experiment: Differentiation studies was conducted with the HL-60 human myeloid leukemia cell line and Total cells were counted with a Coulter counter, at a concentration of 2.5 mM; format: functional; outline: as §1
# HL-60 [18] = experiment: Percent of viability for HL-60 cells was determined by dividing number of viable differentiated cells by total number of viable cells, at concentration of 2.5 mM; format: functional, Homo sapiens; outline: as §2
# HL-60 [19] = experiment: Percent of differentiated HL-60 cells was determined by dividing number of viable differentiated cells by total number of viable cells, at a concentration of 2.5 mM; format: functional, Homo sapiens; outline: as §3
# HL-60 [20] = experiment: Percent of differentiated in HL-60 cells was determined by dividing number of viable differentiated cells by total number of viable cells, at a concentration of 2.5 mM; format: functional, Homo sapiens; outline: as §3
# HL-60 [21] = experiment: Percent of differentiated in HL-60 cells was determined by dividing number of viable differentiated cells by total number of viable cells, at a concentration of 2.0 mM; format: functional, Homo sapiens; outline: as §3
# HL-60 [22] = experiment: Percent of differentiated in HL-60 cells was determined by dividing number of viable differentiated cells by total number of viable cells, at a concentration of 3.0 mM; format: functional, Homo sapiens; outline: as §3
# HL-60 [23] = experiment: Differentiation studies was conducted with the HL-60 human myeloid leukemia cell line and total cells were counted with a Coulter counter, at a concentration of 0.1 mM; format: functional; outline: as §1
# HL-60 [24] = experiment: Differentiation studies was conducted with the HL-60 human myeloid leukemia cell line andTotal cells were counted with a Coulter counter, at a concentration of 0.5 mM; format: functional; outline: as §1
# HL-60 [25] = experiment: Percent of viability for HL-60 cells was determined by dividing number of viable differentiated cells by total number of viable cells, at concentration of 0.5 mM; format: functional, Homo sapiens; outline: as §2
# HL-60 [26] = experiment: Percent of differentiated HL-60 cells was determined by dividing number of viable differentiated cells by total number of viable cells, at a concentration of 0.3 mM; format: functional, Homo sapiens; outline: as §3
# HL-60 [27] = experiment: Percent of viability for HL-60 cells was determined by dividing number of viable differentiated cells by total number of viable cells, at concentration of 0.4 mM; format: functional, Homo sapiens; outline: as §2
# HL-60 [28] = experiment: Differentiation studies was conducted with the HL-60 human myeloid leukemia cell line andTotal cells were counted with a Coulter counter, at a concentration of 0.4 mM; format: functional; outline: as §1
# HL-60 [29] = experiment: Percent of differentiated HL-60 cells was determined by dividing number of viable differentiated cells by total number of viable cells, at a concentration of 0.4 mM; format: functional, Homo sapiens; outline: as §3
# HL-60 [30] = experiment: Differentiation studies was conducted with the HL-60 human myeloid leukemia cell line andTotal cells were counted with a Coulter counter, at a concentration of 0.3 mM; format: functional; outline: as §1
# HL-60 [31] = experiment: Percent of viability for HL-60 cells was determined by dividing number of viable differentiated cells by total number of viable cells, at concentration of 0.3 mM; format: functional, Homo sapiens; outline: as §2
# HL-60 [32] = experiment: Percent of viability for HL-60 cells was determined by dividing number of viable differentiated cells by total number of viable cells, at concentration of 0.1 mM; format: functional, Homo sapiens; outline: as §2
# HL-60 [33] = experiment: Percent of differentiated HL-60 cells was determined by dividing number of viable differentiated cells by total number of viable cells, at a concentration of 0.5 mM; format: functional, Homo sapiens; outline: as §3
# HL-60 [34] = experiment: Percent of differentiated HL-60 cells was determined by dividing number of viable differentiated cells by total number of viable cells, at a concentration of 0.1 mM; format: functional, Homo sapiens; outline: as §3
# HL-60 [35] = experiment: Percent of differentiated in HL-60 cells was determined by dividing number of viable differentiated cells by total number of viable cells, at a concentration of 1.0 mM; format: functional, Homo sapiens; outline: as §3
# HL-60 [36] = experiment: Percent of differentiated HL-60 cells was determined by dividing number of viable differentiated cells by total number of viable cells, at a concentration of 64 mM; format: functional, Homo sapiens; outline: as §3
# HL-60 [37] = experiment: Differentiation studies was conducted with the HL-60 human myeloid leukemia cell line and Total cells were counted with a Coulter counter, at a concentration of 77 mM; format: functional; outline: as §1
# HL-60 [38] = experiment: Differentiation studies was conducted with the HL-60 human myeloid leukemia cell line and Total cells were counted with a Coulter counter, at a concentration of 64 mM; format: functional; outline: as §1
# HL-60 [39] = experiment: Differentiation studies was conducted with the HL-60 human myeloid leukemia cell line and total cells were counted with a Coulter counter, at a concentration of 38 mM; format: functional; outline: as §1
# HL-60 [40] = experiment: Percent of viability for HL-60 cells was determined by dividing number of viable differentiated cells by total number of viable cells, at concentration of 64 mM; format: functional, Homo sapiens; outline: as §2
# HL-60 [41] = experiment: Percent of differentiated HL-60 cells was determined by dividing number of viable differentiated cells by total number of viable cells, at a concentration of 38 mM; format: functional, Homo sapiens; outline: as §3
# HL-60 [42] = experiment: Percent of viability for HL-60 cells was determined by dividing number of viable differentiated cells by total number of viable cells, at concentration of 77 mM; format: functional, Homo sapiens; outline: as §2
# HL-60 [43] = experiment: Percent of viability for HL-60 cells was determined by dividing number of viable differentiated cells by total number of viable cells, at concentration of 38 mM; format: functional, Homo sapiens; outline: as §2
# HL-60 [44] = experiment: Percent of differentiated HL-60 cells was determined by dividing number of viable differentiated cells by total number of viable cells, at a concentration of 77 mM; format: functional, Homo sapiens; outline: as §3
smiles,measurement,setting,value
CC(=O)NCCCCCC(=O)N(C)C,Total cells,HL-60 [1],1.07e+06 mL
same,V,HL-60 [2],82%
same,V,HL-60 [3],85%
same,D,HL-60 [4],24%
same,Total cells,HL-60 [5],700000 mL
same,D,HL-60 [6],13%
same,Total cells,HL-60 [7],940000 mL
same,V,HL-60 [8],78%
same,D,HL-60 [9],12%
CC(=O)NCCCCCCNC(C)=O [HEXAMETHYLENEBISACETAMIDE],V,HL-60 [10],29%
same,V,HL-60 [2],74%
same,Total cells,HL-60 [11],520000 mL
same,D,HL-60 [12],59%
same,Total cells,HL-60 [13],690000 mL
same,D,HL-60 [14],84%
same,V,HL-60 [15],68%
same,D,HL-60 [9],32%
same,Total cells,HL-60 [16],390000 mL
CC(=O)N(C)CCCCCCN(C)C(C)=O,V,HL-60 [2],57%
same,V,HL-60 [3],90%
same,Total cells,HL-60 [11],420000 mL
same,D,HL-60 [12],94%
same,D,HL-60 [4],10%
same,Total cells,HL-60 [5],1.12e+06 mL
same,Total cells,HL-60 [17],510000 mL
same,Total cells,HL-60 [13],700000 mL
same,V,HL-60 [18],32%
same,V,HL-60 [15],30%
same,D,HL-60 [9],74%
same,D,HL-60 [19],93%
CC(=O)N(CCCCCCN(C(C)=O)C(C)=O)C(C)=O,D,HL-60 [20],76%
same,V,HL-60 [2],71%
same,Total cells,HL-60 [11],300000 mL
same,D,HL-60 [21],65%
same,Total cells,HL-60 [17],480000 mL
same,Total cells,HL-60 [13],530000 mL
same,D,HL-60 [22],80%
same,V,HL-60 [18],51%
same,V,HL-60 [15],45%
CC1(C)NC(=O)N(CCCCCCN2C(=O)NC(C)(C)C2=O)C1=O,Total cells,HL-60 [23],870000 mL
same,Total cells,HL-60 [24],310000 mL
same,V,HL-60 [25],43%
same,D,HL-60 [26],26%
same,V,HL-60 [27],53%
same,Total cells,HL-60 [28],420000 mL
same,D,HL-60 [29],45%
same,Total cells,HL-60 [30],480000 mL
same,V,HL-60 [31],82%
same,V,HL-60 [32],96%
same,D,HL-60 [33],76%
same,D,HL-60 [34],9%
O=C1CCCCN1CCCCCCN1CCCCC1=O,D,HL-60 [20],72%
same,V,HL-60 [2],65%
same,V,HL-60 [3],87%
same,Total cells,HL-60 [11],370000 mL
same,Total cells,HL-60 [5],830000 mL
same,D,HL-60 [21],40%
same,Total cells,HL-60 [17],680000 mL
same,Total cells,HL-60 [13],760000 mL
same,D,HL-60 [22],87%
same,V,HL-60 [18],62%
same,V,HL-60 [15],25%
same,D,HL-60 [35],12%
CNC(=O)CCCCCNC(C)=O,V,HL-60 [10],56%
same,Total cells,HL-60 [11],680000 mL
same,D,HL-60 [12],40%
same,D,HL-60 [14],71%
same,V,HL-60 [15],72%
same,Total cells,HL-60 [16],690000 mL
C[S+](C)[O-] [DIMETHYL SULFOXIDE],D,HL-60 [36],9%
same,Total cells,HL-60 [37],930000 cells/mL
same,Total cells,HL-60 [38],980000 cells/mL
same,Total cells,HL-60 [39],970000 cells/mL
same,V,HL-60 [40],96%
same,D,HL-60 [41],6%
same,V,HL-60 [42],94%
same,V,HL-60 [43],97%
same,D,HL-60 [44],6%
